{
  "source": "ChEMBL document CHEMBL4311980",
  "about": "“Discovery of 2-isoxazol-3-yl-acetamide analogues as heat shock protein 90 (HSP90) inhibitors with significant anti-HIV activity” (Eur J Med Chem, 2019)",
  "key": {"[1]": {"experiment": "Ratio of therapeutic index for compound to therapeutic index of AZT"}, "[2]": {"experiment": "Therapeutic index, ratio of CC50 for human Jurkat J6 cells to IC50 for antiviral activity against HIV-1 NL4-3 infected in human Jurkat J6 cells", "assay_type": "toxicity, cell-based", "details": "read-out: Ratio CC50/IC50", "in_short": "(§1)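 IC50 was determined from p24 ELISA 72 h after 0.5 MOI HIV-1 NL4-3 infection with compound at different concentrations. Therapeutic index = CC50/IC50.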"}, "[3]": {"experiment": "Cytotoxicity against human Jurkat J6 cells assessed as reduction in cell viability after 48 hrs by MTT assay", "assay_type": "cell-based", "in_short": "(§2)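 Cells were seeded at 25,000/well in complete medium with compound at different concentrations, with untreated and DMSO controls, and incubated 48 h. MTT (5 mg/mL stock) was added for 4 h at 37 °C in the dark. Formazan was dissolved in isopropanol and A570 read. CC50 and highest non-cytotoxic concentration were derived from this assay.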"}, "[4]": {"system": "Human immunodeficiency virus 1", "experiment": "Antiviral activity against HIV-1 NL4-3 infected in human PBMC assessed as suppression of viral replication by measuring reduction in p24 level measured at 72 hrs post-infection by ELISA", "assay_type": "functional, organism-based", "details": "Human immunodeficiency virus 1, 72 h", "in_short": "(§3)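 Cells were incubated with 0.5 MOI virus in the presence of polybrene at 37 °C for 4 h with intermittent mixing, then washed and plated in complete RPMI-1640. Compound added at different concentrations, with untreated and DMSO controls. PBMC were PHA-activated. Supernatant p24 measured by capture ELISA (A450) at 72 h. % inhibition calculated relative to untreated cells.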"}, "[5]": {"experiment": "Cytotoxicity against human U937 cells assessed as reduction in cell viability after 48 hrs by MTT assay", "assay_type": "cell-based, U-937", "in_short": "as §2"}, "[6]": {"system": "Human immunodeficiency virus 1", "experiment": "Antiviral activity against HIV-1 subtype C isolate indeiC infected in human PBMC cells assessed as suppression of viral replication by measuring reduction in p24 level measured at 72 hrs post-infection by ELISA", "assay_type": "functional, organism-based", "in_short": "as §3"}, "[7]": {"biological_target": "Heat shock protein HSP90 (Homo sapiens) (UniProt P07900+P08238)", "experiment": "Inhibition of HSP90 (unknown origin) expressed in HEK-293T cells assessed as reduction in Tat-mediated transactivation at 1 uM measured at 48 hrs post-transfection by LTR-driven luciferase reporter gene assay", "assay_type": "cell-based", "in_short": "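HEK-293T cells were co-transfected with p-LTR-Luc and Tat using PEI in the presence or absence of compound. At 48 h post-transfection, cells were harvested and luminescence and fluorescence were measured.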"}, "[8]": {"system": "Human immunodeficiency virus 1", "experiment": "Antiviral activity against HIV-1 NL4-3 infected in CEM-GFP cells assessed as reduction in HSP90 expression measured at 72 hrs post-infection by immunoblotting analysis", "assay_type": "functional, organism-based", "in_short": "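CEM-GFP cells were infected with 0.5 MOI HIV-1 NL4-3 with or without compound, with DMSO as vehicle control. At 72 h post-infection, HSP90 protein was measured by immunoblotting and quantified by densitometry.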"}, "[9]": {"system": "Human immunodeficiency virus 1", "experiment": "Antiviral activity against HIV-1 subtype C isolate indeiC infected in human CEM-GFP cells assessed as suppression of viral replication by measuring reduction in p24 level measured at 72 hrs post-infection by ELISA", "assay_type": "functional, organism-based", "in_short": "as §3"}, "[10]": {"system": "HIV-1 M:B", "experiment": "Antiviral activity against R5 tropic HIV-1 subtype-B ADA infected in human CEM-GFP cells assessed as suppression of viral replication by measuring reduction in p24 level measured at 72 hrs post-infection by ELISA", "assay_type": "functional, cell-based", "in_short": "as §3"}, "[11]": {"system": "Human immunodeficiency virus 1", "experiment": "Antiviral activity against HIV-1 NL4-3 infected in human CEM-GFP cells assessed as suppression of viral replication by measuring reduction in p24 level measured at 72 hrs post-infection by ELISA", "assay_type": "functional, organism-based", "details": "Human immunodeficiency virus 1, NL4-3, CEM-GFP", "in_short": "as §3"}, "[12]": {"experiment": "Cytotoxicity against human CEM-GFP cells assessed as reduction in cell viability after 48 hrs by MTT assay", "assay_type": "cell-based", "in_short": "as §2"}, "[13]": {"experiment": "Therapeutic index, ratio of CC50 for human CEM-GFP cells to IC50 for antiviral activity against HIV-1 NL4-3 infected in human CEM-GFP cells", "assay_type": "toxicity, cell-based", "details": "read-out: Ratio CC50/IC50", "in_short": "as §1"}, "[14]": {"experiment": "Ratio of therapeutic index for compound to therapeutic index of AUY922"}, "[15]": {"system": "HIV-1 M:B", "experiment": "Antiviral activity against X4 tropic HIV-1 subtype-B 3B infected in human CEM-GFP cells assessed as suppression of viral replication by measuring reduction in p24 level measured at 72 hrs post-infection by ELISA", "assay_type": "functional, cell-based", "in_short": "as §3"}, "[16]": {"system": "Human immunodeficiency virus 1", "experiment": "Antiviral activity against HIV-1 NL4-3 infected in human Jurkat J6 cells assessed as suppression of viral replication by measuring reduction in p24 level measured at 72 hrs post-infection by ELISA", "assay_type": "functional, organism-based", "details": "Human immunodeficiency virus 1, Jurkat", "in_short": "as §3"}, "[17]": {"system": "Human immunodeficiency virus 1", "experiment": "Antiviral activity against 0.01 to 0 1 MOI HIV-1 NL4-3 infected in human PBMC assessed as suppression of viral replication by measuring reduction in p24 level at 1 uM measured at 72 hrs post-infection by ELISA", "assay_type": "functional, organism-based", "in_short": "(§4)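 Cells infected with HIV-1 NL4-3 at MOI 0.01, 0.1 or 1 in the presence of polybrene at 37 °C for 4 h. Cells then washed in serum-free RPMI-1640 and plated in complete RPMI-1640 with compound at its highest non-cytotoxic concentration. Untreated and DMSO controls. Supernatant p24 measured by antigen-capture ELISA (A450) at 72 h post-infection. % inhibition = (untreated − treated p24)/untreated p24 × 100.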"}, "[18]": {"experiment": "Therapeutic index, ratio of CC50 for human U937 cells to IC50 for antiviral activity against HIV-1 NL4-3 infected in human U937 cells", "assay_type": "toxicity, cell-based", "details": "read-out: Ratio CC50/IC50", "in_short": "as §1"}, "[19]": {"system": "HIV-1 M:B", "experiment": "Antiviral activity against X4 tropic HIV-1 subtype-B 3B infected in human PBMC assessed as suppression of viral replication by measuring reduction in p24 level measured at 72 hrs post-infection by ELISA", "assay_type": "functional", "in_short": "as §3"}, "[20]": {"system": "Human immunodeficiency virus 1", "experiment": "Antiviral activity against HIV-1 NL4-3 infected in human TZM-bl cells assessed as reduction in viral replication at 1000 nM measured at 48 hrs post-infection by steady-glo reporter gene assay relative to control", "assay_type": "functional", "details": "Human immunodeficiency virus 1, NL4-3, TZM-bl", "in_short": "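TZM-bl cells (0.15×10^6/well) were infected with 0.5 MOI HIV-1 NL4-3 12 h after seeding and treated at the highest non-cytotoxic concentration, which was set by MTT assay. At 48 h post-infection, cells were lysed and mixed 1:1 with Steady-Glo substrate, and luminescence was read.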"}, "[21]": {"system": "Human immunodeficiency virus 1", "experiment": "Antiviral activity against R5X4 tropic HIV-1 subtype-B 89.6 infected in human PBMC assessed as suppression of viral replication by measuring reduction in p24 level measured at 72 hrs post-infection by ELISA", "assay_type": "functional, organism-based", "details": "M:B_89.6", "in_short": "as §3"}, "[22]": {"system": "Human immunodeficiency virus 1", "experiment": "Antiviral activity against 0.01 to 0 1 MOI HIV-1 NL4-3 infected in human CEM-GFP cells assessed as suppression of viral replication by measuring reduction in p24 level at 1 uM measured at 72 hrs post-infection by ELISA", "assay_type": "functional, organism-based", "in_short": "as §4"}, "[23]": {"system": "HIV-1 M:B", "experiment": "Antiviral activity against R5 tropic HIV-1 subtype-B ADA infected in human PBMC assessed as suppression of viral replication by measuring reduction in p24 level measured at 72 hrs post-infection by ELISA", "assay_type": "functional", "in_short": "as §3"}, "[24]": {"experiment": "Cytotoxicity against human PBMC assessed as reduction in cell viability after 48 hrs by MTT assay", "assay_type": "cell-based", "in_short": "as §2"}, "[25]": {"system": "Human immunodeficiency virus 1", "experiment": "Antiviral activity against HIV-1 NL4-3 infected in human U937 cells assessed as suppression of viral replication by measuring reduction in p24 level measured at 72 hrs post-infection by ELISA", "assay_type": "functional, organism-based", "details": "Human immunodeficiency virus 1, U-937, 72 h", "in_short": "as §3"}, "[26]": {"system": "Human immunodeficiency virus 1", "experiment": "Antiviral activity against R5X4 tropic HIV-1 subtype-B 89.6 infected in human CEM-GFP cells assessed as suppression of viral replication by measuring reduction in p24 level measured at 72 hrs post-infection by ELISA", "assay_type": "functional, organism-based", "details": "M:B_89.6", "in_short": "as §3"}, "[27]": {"experiment": "Cytotoxicity against human TZM-bl cells assessed as maximum non-cytotoxic concentration after 48 hrs by MTT assay", "assay_type": "cell-based", "details": "read-out: MNCC", "in_short": "as §2"}, "[28]": {"experiment": "Therapeutic index, ratio of CC50 for human PBMC to IC50 for antiviral activity against HIV-1 NL4-3 infected in human PBMC", "assay_type": "toxicity", "details": "read-out: Ratio CC50/IC50", "in_short": "as §1"}, "[29]": {"biological_target": "Protease (Human immunodeficiency virus 1) (UniProt Q9YQ12)", "sequence (Q9YQ12 as listed by the source)": "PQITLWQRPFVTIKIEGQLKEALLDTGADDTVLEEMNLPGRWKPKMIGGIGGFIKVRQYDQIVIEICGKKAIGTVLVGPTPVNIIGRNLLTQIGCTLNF", "experiment": "Inhibition of HIV-1 protease at 1 uM using synthetic peptide as substrate after 15 mins by fluorimetric based assay", "in_short": "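Cell-free fluorometric protease kit. HIV-1 protease was diluted in reaction buffer and loaded at 10 nmol/well with or without compound. Indinavir served as positive control, with untreated and DMSO controls. Fluorescence (Ex/Em 330/450 nm) was read 15 min after addition. n = 3.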"}, "[30]": {"biological_target": "Human immunodeficiency virus type 1 reverse transcriptase (Human immunodeficiency virus 1) (UniProt Q72547)", "experiment": "Inhibition of HIV-1 reverse transcriptase RNA-dependent DNA polymerase activity assessed as reduction in biotin-dUTP incorporation at 1 uM using poly(A)/oligo (dT)15 as template/primer by ELISA", "in_short": "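RNA-dependent DNA polymerase activity of HIV-1 RT was tested with a colorimetric reverse transcriptase kit. Nevirapine served as positive control, with untreated and DMSO vehicle wells. Compound was tested at its highest non-cytotoxic concentration. n = 3.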"}},
  "note": "Calls of active or inactive are those of the source. The calls are words filed in the database; no cut-off is given here.",
  "data": [
    {"smiles": "CC(C)NC(=O)Cc1cc(-c2ccccc2)on1", "values": [
      {"measurement": "Ratio", "setting": "[1]", "result": 1.5},
      {"measurement": "selectivity ratio", "setting": "[2]", "result": 1140},
      {"measurement": "CC50 at 48 h", "setting": "[3]", "result": 60.3, "unit": "µM"},
      {"measurement": "IC50", "setting": "[4]", "result": 0.0562, "unit": "µM"},
      {"measurement": "CC50 at 48 h", "setting": "[5]", "result": 56.6, "unit": "µM"},
      {"measurement": "inhibition", "setting": "[6]", "result": "Active"},
      {"measurement": "inhibition", "setting": "[7]", "result": "Active"},
      {"measurement": "Activity", "setting": "[8]", "result": "Active"},
      {"measurement": "inhibition", "setting": "[9]", "result": "Active"},
      {"measurement": "inhibition", "setting": "[10]", "result": "Active"},
      {"measurement": "IC50", "setting": "[11]", "result": 0.0395, "unit": "µM"},
      {"measurement": "CC50 at 48 h", "setting": "[12]", "result": 65.6, "unit": "µM"},
      {"measurement": "selectivity ratio", "setting": "[13]", "result": 1660},
      {"measurement": "Ratio", "setting": "[14]", "result": 3.5},
      {"measurement": "inhibition", "setting": "[15]", "result": "Active"},
      {"measurement": "IC50", "setting": "[16]", "result": 0.0527, "unit": "µM"},
      {"measurement": "inhibition", "setting": "[17]", "result": "Active"},
      {"measurement": "selectivity ratio", "setting": "[18]", "result": 1070},
      {"measurement": "inhibition", "setting": "[19]", "result": "Active"},
      {"measurement": "inhibition at 1 µM", "setting": "[20]", "result": 85, "unit": "%"},
      {"measurement": "inhibition", "setting": "[21]", "result": "Active"},
      {"measurement": "inhibition", "setting": "[22]", "result": "Active"},
      {"measurement": "inhibition", "setting": "[23]", "result": "Active"},
      {"measurement": "CC50 at 48 h", "setting": "[24]", "result": 67.9, "unit": "µM"},
      {"measurement": "IC50", "setting": "[25]", "result": 0.053, "unit": "µM"},
      {"measurement": "inhibition", "setting": "[26]", "result": "Active"},
      {"measurement": "MNTC at 48 h", "setting": "[27]", "result": 1000, "unit": "nM"},
      {"measurement": "selectivity ratio", "setting": "[28]", "result": 1210},
      {"measurement": "inhibition", "setting": "[29]", "result": "inactive"},
      {"measurement": "inhibition", "setting": "[30]", "result": "inactive"}
    ]}
  ]
}
